Legend:
Type in all cases: functional
Details in all cases: Mus musculus; read-out: ED50
Mus musculus [1] = organism: Mus musculus; experiment: Antidepressant activity using yohimbine potentiation test in mice
Mus musculus [2] = organism: Mus musculus; experiment: Antidepressant activity using oxotremorine antagonism test in mice
Mus musculus [3] = organism: Mus musculus; experiment: Antidepressant activity using apomorphine potentiation test in mice
Outline: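 Male CF-1 mice in groups of four got test compound i.p. (50 and 25 mg/kg) in 0.25% aqueous methylcellulose. 1 h later they got apomorphine 10 mg/kg s.c. and were watched 30 min for stereotyped gnawing and licking, each positive. If ≥3 were positive, the test was repeated at 0.3 log lower doses until ≤1 responded. ED50 and 95% CI by Spearman–Karber.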

SMILES | ED50 (Mus musculus [1]) [mg/kg] | ED50 (Mus musculus [2]) [mg/kg] | ED50 (Mus musculus [3]) [mg/kg]
C=CC(=O)N(c1ccc(Cl)c(Cl)c1)C1CCCC1N(C)C (stereo not given) | 2 | 5 | 5
CN(C)C1CCCC1N(C(=O)C1CCC1)c1ccc(Cl)c(Cl)c1 (stereo not given) | 0.8 | 0.6 | > 50
CCC(=O)N(c1ccc(Cl)c(Cl)c1)C1CCCCCC1N(C)C (stereo not given) | 2 | 6 | 20
CC(C)C(=O)N(c1ccc(Cl)c(Cl)c1)C1CCCC1N(C)C (stereo not given) | 2 | 4 | 5
CCC(=O)N(c1ccc(Cl)c(Cl)c1)C1CCCCCCC1N(C)C (stereo not given) | 20 | 10 | 6
CCC(=O)N(c1ccc(C#N)cc1)C1CCCC1N(C)C (stereo not given) | 10 | 40 | > 50
CCC(=O)N(c1ccc([N+](=O)[O-])cc1)C1CCCC1N(C)C (stereo not given) | 20 | 6 | 20
CN(C)C1CCCC1N(C(=O)C1CCCCC1)c1ccc(Cl)c(Cl)c1 (stereo not given) | 1 | 2 | > 50
CCC(=O)N(c1ccc(Cl)c(Cl)c1)C1CCCCC1N(C)C (stereo not given) | 30 | 20 | 20
CCNC1CCCC1N(C(=O)CC)c1ccc(Cl)c(Cl)c1 (stereo not given) | 0.2 | 2 | 
CCC(=O)N(c1ccc(F)cc1)C1CCCC1N(C)C (stereo not given) | 5 | 0.08 | > 50
CCC(=O)N(c1ccc(C(C)=O)cc1)C1CCCC1N(C)C (stereo not given) | > 50 | 40 | > 50
CCC(=O)N(c1cccc(OC)c1)C1CCCC1N(C)C (stereo not given) | 0.8 | 4 | 4
CCC(=O)N(c1cccc(C(F)(F)F)c1)C1CCCC1N(C)C (stereo not given) | 0.3 | 0.2 | 0.9
CN(C)C1CCCC1N(C(=O)C1CC1)c1ccc(Cl)c(Cl)c1 (stereo not given) | 0.2 | 0.3 | 0.4
CCC(=O)N(c1cccc(Cl)c1)C1CCCC1N(C)C (stereo not given) | 0.4 | 0.2 | 20
CCC(=O)N(c1ccc(Cl)c(Cl)c1)C1CCCC1N(C)CCc1ccccc1 (stereo not given) | 0.1 | 0.4 | 5

SMILES | ED50 (Mus musculus [1]) [mg/kg] | ED50 (Mus musculus [2]) [mg/kg] | ED50 (Mus musculus [3]) [mg/kg]
CN(C)C1CCCC1N(C(=O)c1ccco1)c1ccc(Cl)c(Cl)c1 (stereo not given) | 9 | > 50 | > 50
CCC(=O)N(c1ccc(C(F)(F)F)cc1)C1CCCC1N(C)C (stereo not given) | 10 | 25 | 10
CCC(=O)N(c1ccc(Br)c(Br)c1)C1CCCC1N(C)C (stereo not given) | 0.1 | 0.2 | 0.5
CCCN(CCC)C1CCCC1N(C(=O)CC)c1ccc(Cl)c(Cl)c1 (stereo not given) | 2 | 0.1 | > 50
C=CCNC1CCCC1N(C(=O)CC)c1ccc(Cl)c(Cl)c1 (stereo not given) | 0.2 | 3 | 
CC(=O)N(c1ccc(Cl)c(Cl)c1)C1CCCC1N(C)C (stereo not given) | 9 | 10 | 20
CCC(=O)N(c1ccc(C(=O)OC)cc1)C1CCCC1N(C)C (stereo not given) | > 50 | > 50 | > 50
CCCC(=O)N(c1ccccc1)C1CCCC1N(C)C (stereo not given) | 6 | 10 | 40
CC(=O)N(c1ccccc1)C1CCCC1N(C)C (stereo not given) | 7 | 9 | 40
CCC(=O)N(c1ccc(Cl)cc1)C1CCCC1N(C)C (stereo not given) | 3 | 0.2 | > 50
CCC(=O)N(c1ccccc1C)C1CCCC1N(C)C (stereo not given) | 7 | 5 | > 50
CCC(=O)N(c1c(F)c(F)c(F)c(F)c1F)C1CCCC1N(C)C (stereo not given) | > 50 | > 50 | > 50
CCC(=O)N(c1ccccc1Cl)C1CCCC1N(C)C (stereo not given) | 6 | 2 | > 50
CCC(=O)N(c1ccc(Cl)c(Cl)c1)C1CCCC1N(C)CCN(C)C (stereo not given) | 0.8 | 5 | 20
CCC(=O)N(c1ccc(Cl)c(Cl)c1)C1CCCC1N(C)CCCN(C)C (stereo not given) | 4 | 10 | 30
CCC(=O)N(c1cc(Cl)c(Cl)c(Cl)c1)C1CCCC1N(C)C (stereo not given) | 4 | 40 | 40
CCC(=O)N(c1cc(Cl)cc(Cl)c1)C1CCCC1N(C)C (stereo not given) | 0.9 | 5 | 30
